For experiment [1], the system named is Rattus norvegicus. Put plainly: Antiinflammatory activity in rat assessed as inhibition of carrageenan-induced paw oedema at 50 mg/kg after 4 hrs by plethysmography relative to controlchallenge by plethysmography. The format is functional. The gist of the method:
(§1)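 0.1 ml of 1% carrageenan was injected subplantar into the right hind paw. Paw volume was measured plethysmographically immediately and at 1, 2, 3 and 4 h; oedema is the volume difference. Test compounds were dosed at 50 mg/kg b.w., with diclofenac sodium 50 mg/kg as reference. Percent inhibition was calculated against the saline control group. N = 5, mean ± SEM, ANOVA.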

Experiment [2] has as its system Rattus norvegicus. As to the kind of experiment: Antiinflammatory activity in rat assessed as inhibition of carrageenan-induced paw oedema at 50 mg/kg after 3 hrs by plethysmography relative to control. The format is functional. The gist of the method:
as §1

Experiment [3] relates to Rattus norvegicus. As to the kind of experiment: Antiinflammatory activity in rat assessed as inhibition of carrageenan-induced paw oedema at 50 mg/kg after 2 hrs by plethysmography relative to control. The format is functional. Put shortly: as §1
The test system of experiment [4] is Rattus norvegicus. Put plainly: Antiinflammatory activity in rat assessed as inhibition of carrageenan-induced paw oedema at 50 mg/kg after 1 hr by plethysmography relative to control. The format is functional. The gist of the method:
as §1

Experiment [5] deals with Mus musculus. As to the kind of experiment: Analgesic activity in Swiss albino mouse assessed as protection against acetic acid-induced wriths at 50 mg/kg, po administered 30 mins prior acetic acid challenge measured for 10 mins. The format is functional. Put shortly: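 Adult Swiss albino mice (20-25 g) were used, with N = 5 per group. Wriths were counted for 10 min, starting 5 min after acetic acid injection, on day 1 as each mouse's control. Next day, 50 mg/kg was given orally 30 min before acetic acid. Diclofenac sodium was the standard. Protection = […] × 100 from group means. Analysis: mean ± SEM, one-way ANOVA, Tukey-Kramer.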

Experiment [6] concerns Mus musculus. Put plainly: Analgesic activity in Swiss albino mouse assessed as inhibition of acetic acid-induced writhing at 50 mg/kg, po administered 30 mins prior acetic acid-induction measured after 1 to 2 hrs by tail immersion method. The format is functional, organism-based. The arrangement: dose 50 mg/kg.
Experiment [7] has as its system Mus musculus. As to the kind of experiment: Analgesic activity in Swiss albino mouse assessed as inhibition of acetic acid-induced writhing at 50 mg/kg, po administered 30 mins prior acetic acid-induction measured after 2 hrs by tail immersion method. Format: functional, organism-based. The arrangement: dose 50 mg/kg.
The test system of experiment [8] is Mus musculus. Put plainly: Analgesic activity in Swiss albino mouse assessed as inhibition of acetic acid-induced writhing at 50 mg/kg, po administered 30 mins prior acetic acid-induction measured after 1 hr by tail immersion method. The format is functional, organism-based. Details: dose 50 mg/kg.

Activity calls are given as the source filed them. No cut-off for these calls is given here.

Take `O=C(O)Cc1ccccc1Nc1c(Cl)cccc1Cl` [DICLOFENAC SODIUM]: the inhibition in vivo at 50 mg/kg came out at 66.7% in the experiment on Rattus norvegicus [1]; 69.7% in the experiment with Rattus norvegicus [2]; 67.4% in the experiment on Rattus norvegicus [3]; 70.9% in the experiment on Rattus norvegicus [4]; 77.5% in the experiment with Mus musculus [5].

For the molecule `CC(=O)c1c(NNc2ccc(Br)cc2)cc(C)oc1=O`, the inhibition in vivo at 50 mg/kg with Rattus norvegicus [1] turned out to be 18.6%; with Rattus norvegicus [2], 40.4%; with Rattus norvegicus [3] it was 47.2%; in the experiment with Rattus norvegicus [4] it was 46.8%; with Mus musculus [5], 53.1%.

For `Cc1cc2nn(-c3nc(-c4ccccc4)cs3)c(C)c2c(=O)o1`, the inhibition in vivo at 50 mg/kg turned out to be 52.9% in the experiment with Rattus norvegicus [1]; 62.6% in the experiment with Rattus norvegicus [2]; 59.5% in the experiment on Rattus norvegicus [3]; 67.1% in the experiment with Rattus norvegicus [4]; 70.2% in the experiment on Mus musculus [5]. Also, in the experiment on Mus musculus [6], the outcome was Active.

`CC(=O)c1c(NNc2nc(-c3ccccc3)cs2)cc(C)oc1=O`: the inhibition in vivo at 50 mg/kg with Rattus norvegicus [1] is 23.5%; with Rattus norvegicus [2] it was 45.5%; with Rattus norvegicus [3], 48.3%; in the experiment with Rattus norvegicus [4], 51.9%; with Mus musculus [5], 51.4%. Further, in the experiment with Mus musculus [7], the outcome was Active.

For `CC(=O)c1c(NNc2nc3ccccc3s2)cc(C)oc1=O`, the inhibition in vivo at 50 mg/kg in the experiment on Rattus norvegicus [1] was 49%; in the experiment on Rattus norvegicus [2], 54.5%; in the experiment with Rattus norvegicus [3], 58.4%; in the experiment with Rattus norvegicus [4] it was 64.6%; in the experiment on Mus musculus [5] it was 65.3%. Also, the result in the experiment with Mus musculus [6] and in the experiment with Mus musculus [8] was Active.

For `CC(=O)c1c(NNc2ccc([N+](=O)[O-])cc2)cc(C)oc1=O`, the inhibition in vivo at 50 mg/kg with Rattus norvegicus [1] was 44.1%; in the experiment on Rattus norvegicus [2], 45.5%; in the experiment with Rattus norvegicus [3], 55%; with Rattus norvegicus [4] it was 53.2%; in the experiment with Mus musculus [5], 47.3%.

As for `Cc1cc2nn(-c3ccc(Br)cc3)c(C)c2c(=O)o1`, the inhibition in vivo at 50 mg/kg in the experiment with Rattus norvegicus [1] came to 38.2%; in the experiment with Rattus norvegicus [2], 49.5%; with Rattus norvegicus [3], 50.6%; with Rattus norvegicus [4], 59.5%; with Mus musculus [5], 44.9%. Also, in the experiment with Mus musculus [6], the outcome was Active.

On to `CC(=O)c1c(NNc2ccccc2)cc(C)oc1=O`, for which the inhibition in vivo at 50 mg/kg in the experiment with Rattus norvegicus [1] was 52%; with Rattus norvegicus [2], 55.6%; in the experiment on Rattus norvegicus [3], 57.3%; in the experiment with Rattus norvegicus [4] it was 59.5%; in the experiment with Mus musculus [5], 49.8%. Besides, the result with Mus musculus [8] was Active.

For the molecule `COc1ccc(NNc2cc(C)oc(=O)c2C(C)=O)cc1`, the inhibition in vivo at 50 mg/kg in the experiment with Rattus norvegicus [1] was found to be 24.5%; in the experiment on Rattus norvegicus [2], 44.4%; in the experiment on Rattus norvegicus [3], 49.4%; in the experiment on Rattus norvegicus [4] it was 50%; in the experiment on Mus musculus [5], 59.2%.

On to `CC(=O)c1c(NNc2nc(C)cc(C)n2)cc(C)oc1=O`, for which the inhibition in vivo at 50 mg/kg in the experiment on Rattus norvegicus [1] was 42.2%; with Rattus norvegicus [2] it was 55.6%; with Rattus norvegicus [3], 61.8%; in the experiment on Rattus norvegicus [4], 59.5%; in the experiment with Mus musculus [5] it was 64.9%. The outcome in the experiment with Mus musculus [8] was Active.

For `CC(=O)c1c(NNc2cc(C)c3ccccc3n2)cc(C)oc1=O`, the inhibition in vivo at 50 mg/kg in the experiment on Rattus norvegicus [1] amounted to 51%; in the experiment with Rattus norvegicus [2], 55.6%; with Rattus norvegicus [3] it was 55%; in the experiment with Rattus norvegicus [4] it was 51.9%; with Mus musculus [5], 75%. Besides, the result in the experiment with Mus musculus [7], with Mus musculus [6] and in the experiment with Mus musculus [8] was Active.

Take `CC(=O)c1c(NNc2ccc(Cl)cc2)cc(C)oc1=O`: the inhibition in vivo at 50 mg/kg in the experiment on Rattus norvegicus [1] worked out at 28.4%; with Rattus norvegicus [2], 58.6%; in the experiment on Rattus norvegicus [3] it was 57.3%; in the experiment on Rattus norvegicus [4], 54.4%; with Mus musculus [5], 75.1%.

With `Cc1cc2nn(-c3ccc(Cl)cc3)c(C)c2c(=O)o1`, the inhibition in vivo at 50 mg/kg with Rattus norvegicus [1] turned out to be 38.2%; in the experiment with Rattus norvegicus [2], 56.6%; with Rattus norvegicus [3], 59.5%; in the experiment with Rattus norvegicus [4] it was 58.2%; in the experiment with Mus musculus [5], 65.3%.

Take `Cc1ccc(-n2nc3cc(C)oc(=O)c3c2C)cc1`: the inhibition in vivo at 50 mg/kg in the experiment on Rattus norvegicus [1] came to 41.7%; in the experiment with Rattus norvegicus [2], 54%; in the experiment on Rattus norvegicus [3], 58.4%; with Rattus norvegicus [4] it was 63.3%; in the experiment on Mus musculus [5] it was 69.4%. In the experiment with Mus musculus [7], the outcome was Active.

As to `Cc1cc2nn(-c3ccccc3)c(C)c2c(=O)o1`, the inhibition in vivo at 50 mg/kg in the experiment with Rattus norvegicus [1] was found to be 43.1%; in the experiment on Rattus norvegicus [2], 52.5%; in the experiment with Rattus norvegicus [3], 55%; with Rattus norvegicus [4], 57%; in the experiment on Mus musculus [5], 50.2%. The outcome with Mus musculus [6] and with Mus musculus [8] was Active.

Turning to `CC(=O)c1c(NNc2ccc(C)cc2)cc(C)oc1=O`, the inhibition in vivo at 50 mg/kg in the experiment with Rattus norvegicus [1] turned out to be 50%; with Rattus norvegicus [2], 59.6%; with Rattus norvegicus [3] it was 53.4%; in the experiment with Rattus norvegicus [4], 60.1%; with Mus musculus [5], 70.2%. Moreover, the result in the experiment with Mus musculus [8] was Active.

For `COc1ccc(-n2nc3cc(C)oc(=O)c3c2C)cc1`, the inhibition in vivo at 50 mg/kg with Rattus norvegicus [1] is 42.2%; in the experiment on Rattus norvegicus [2] it was 57.6%; in the experiment on Rattus norvegicus [3], 53.9%; with Rattus norvegicus [4] it was 64.6%; with Mus musculus [5] it was 75.9%.

The values above are taken from ChEMBL document CHEMBL1949650, “Design, synthesis, computational and biological evaluation of some new hydrazino derivatives of DHA and pyranopyrazoles” (2012).
